Calls of active or inactive are those of the source. The rule behind the calls is not given here.
Assays:
[1] = biological target: T1, RAC-alpha serine/threonine-protein kinase (Homo sapiens, UniProt P31749); details: IGROV-1, 3 to 10 uM
[2] = biological target: T1, RAC-alpha serine/threonine-protein kinase; details: IGROV-1, 3 to 10 uM; remark: listed apart in the source
[3] = biological target: T1, RAC-alpha serine/threonine-protein kinase; experiment: Inhibition of human Akt1 PH domain using AKTide-2T as substrate at 100 uM by ELISA
Procedure, shortened: (§1)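 Kit ELISA: wells precoated with AKTide-2T; constitutively active human Akt1 (25 m units/well) plus compound in kinase buffer (100 µM final, or 1–250 µM for concentration-response), Mg2+/ATP added. Phospho-substrate detected by HRP anti-phospho-AKTide-2T antibody with TMB, A450.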

[4] = biological target: T1, RAC-alpha serine/threonine-protein kinase; details: IGROV-1, 3 to 10 uM; remark: listed apart in the source
[5] = biological target: T1, RAC-alpha serine/threonine-protein kinase; experiment: Inhibition of human Akt1 PH domain using AKTide-2T as substrate by ELISA
Procedure, shortened: as §1

[6] = biological target: RAC-alpha serine/threonine-protein kinase (Mus musculus) (UniProt P31750); experiment: Inhibition of serum-stimulated Akt phosphorylation in mouse NIH/3T3-K-RAS cells at 100 uM pretreated for 1 hr followed by serum addition for 30 mins by Western blot analysis; type: cell-based
Procedure, shortened: (§2)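 K-ras-transformed NIH 3T3 cells (DMEM, 10% NBCS, 37 °C) plated at 3 x 10⁵ cells/mL, starved 16 h in 0.5% serum, pretreated 1 h with compound at 100 µM or DMSO, then stimulated with 10% serum for 30 min. Lysates (15 µg) on 8% SDS-PAGE, probed for phospho-Akt Ser473, reprobed for total Akt, actin loading control; ECL; densitometry from three experiments.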

[7] = biological target: RAC-alpha serine/threonine-protein kinase (Mus musculus) (UniProt P31750); experiment: Inhibition of Akt phosphorylation in mouse NIH/3T3-K-RAS cells at 100 uM pretreated for 1 hr by Western blot analysis; type: cell-based
Procedure, shortened: as §2

[8] = species on record: Homo sapiens; experiment: (§3) Antiproliferative activity against PTEN-deficient human Nim1 cells expressing BRAF V600E mutant assessed as cell growth inhibition after 72 hrs by coulter counter method; type: functional
Procedure, shortened: (§4)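 Cells seeded in complete medium in 12-well plates: Nim-1 at 5000 cells/cm² and TPC-1 at 3000 cells/cm², both in DMEM + 10% FBS; K1 at 4000 cells/cm² in DMEM:Ham's F12:MCDB 105 (2:1:1) + 20% serum; 37 °C, 5% CO2. Next day, exposed to increasing concentrations or DMSO (0.5% final) for 72 h. Cells trypsinized and Coulter-counted; survival as % of untreated, duplicates; IC50 = 50% growth inhibition.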

[9] = tested on: K1; experiment: (§5) Antiproliferative activity against human K1 cells expressing BRAF V600E/PI3K E542K mutants assessed as cell growth inhibition after 72 hrs by coulter counter method; type: functional, cell-based
Procedure, shortened: as §4

[10] = tested on: IGROV-1; experiment: (§6) Antiproliferative activity against human IGROV1 cells assessed as cell growth inhibition after 24 hrs by coulter counter method; type: functional, cell-based
Procedure, shortened: (§7)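 Seeded at 5000 cells/cm² in complete RPMI (10% serum), 37 °C, 5% CO2; next day serum-starved and drug-treated for 24 h, then complete medium restored for a further 48 h. Cells trypsinized and counted by Coulter counter 72 h after treatment start; survival vs untreated; IC50 = concentration inhibiting proliferation by 50%; duplicates, two independent experiments, mean ± SEM.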

[11] = tested on: TPC1; experiment: Antiproliferative activity against human TPC1 cells harboring RET/PTC-1 rearrangement assessed as cell growth inhibition after 72 hrs by coulter counter method; type: functional, cell-based
Procedure, shortened: as §4

[12] = as §3; type: functional
Procedure, shortened: as §4

[13] = as §5; type: functional, cell-based; details: K1, 72 h
Procedure, shortened: as §4

[14] = as §6; type: functional, cell-based; details: IGROV-1, 24 h
Procedure, shortened: as §7

[15] = Antiproliferative activity against human K1 cells expressing BRAF V600E/PI3K E542K mutants assessed as cell growth inhibition at 50 uM after 72 hrs by coulter counter method relative to control; type: functional; details: K1, 72 h, read-out: GI
Procedure, shortened: (§8)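 Cells plated in complete medium (TPC-1 3000 cells/cm², DMEM + 10% FBS; K1 4000 cells/cm², DMEM:Ham's F12:MCDB 105 2:1:1 + 20% serum), 37 °C, 5% CO2. Next day exposed to drug or DMSO (0.5% final) for 72 h; trypsinized, Coulter counted; % survival vs untreated; duplicates, two independent experiments, mean ± SEM; Student's two-tailed t test.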

[16] = biological target: T1, RAC-alpha serine/threonine-protein kinase; experiment: Inhibition of Akt in human IGROV1 cells assessed as reduction in GSK3alpha phosphorylation at Ser21 at 3 uM after 24 hrs by Western blot analysis; type: cell-based; details: IGROV-1
Procedure, shortened: (§9)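 Seeded in complete RPMI; 24 h later serum-starved and exposed to drug or vehicle for 24 h; total protein extracted and immunoblotted for serine-phosphorylated GSK-3α, GSK-3β and BAD.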

[17] = tested on: TPC1; experiment: Antiproliferative activity against human TPC1 cells harboring RET/PTC-1 rearrangement assessed as cell growth inhibition at 50 uM after 72 hrs by coulter counter method relative to control; type: functional; details: TPC1, 72 h, read-out: GI
Procedure, shortened: as §8

[18] = biological target: T1, RAC-alpha serine/threonine-protein kinase; experiment: Inhibition of Akt in human IGROV1 cells assessed as reduction in GSK3beta phosphorylation at Ser9 at 3 uM after 24 hrs by Western blot analysis; type: cell-based; details: IGROV-1
Procedure, shortened: as §9

[19] = tested on: K1; experiment: Cytotoxicity against human K1 cells expressing BRAF V600E/PI3K E542K mutants assessed as vacuolated and granulated cytoplasm at 50 uM after 72 hrs by coulter counter method; type: functional, cell-based
[20] = biological target: T1, RAC-alpha serine/threonine-protein kinase; experiment: Inhibition of Akt in human IGROV1 cells assessed as reduction in BAD phosphorylation at Ser136 at 3 uM after 24 hrs by Western blot analysis; type: cell-based; details: IGROV-1
Procedure, shortened: as §9

[21] = biological target: T1, RAC-alpha serine/threonine-protein kinase; details: 1 uM

T1 sequence (P31749 whole entry): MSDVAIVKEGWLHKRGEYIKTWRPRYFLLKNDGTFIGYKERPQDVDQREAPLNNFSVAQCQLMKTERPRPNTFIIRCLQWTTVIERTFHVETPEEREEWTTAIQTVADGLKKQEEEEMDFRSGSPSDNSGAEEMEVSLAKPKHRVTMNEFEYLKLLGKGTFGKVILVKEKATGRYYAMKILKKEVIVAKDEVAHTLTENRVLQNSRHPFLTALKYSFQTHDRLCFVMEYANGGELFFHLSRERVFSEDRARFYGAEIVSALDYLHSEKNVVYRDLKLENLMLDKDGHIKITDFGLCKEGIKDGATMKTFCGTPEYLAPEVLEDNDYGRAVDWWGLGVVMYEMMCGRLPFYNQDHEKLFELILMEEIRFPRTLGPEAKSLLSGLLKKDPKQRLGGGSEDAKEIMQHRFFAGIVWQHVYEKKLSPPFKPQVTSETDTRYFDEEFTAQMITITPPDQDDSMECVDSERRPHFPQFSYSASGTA
Chain of RAC-alpha serine/threonine-protein kinase (Mus musculus) (P31750 whole entry): as the sequence (P31749 whole entry) above, with S2N, A50S, T100A, K112R, E117T, K389T, G410N, H415D counted along it

O=c1[nH]c2ccccc2n1C1CCN(Cc2ccc(-c3nc4cc5[nH]cnc5cc4nc3-c3ccccc3)cc2)CC1
inhibition [1]: Active | inhibition [2]: Active | inhibition [3]: 89% | inhibition [4]: Active

CCCCCCCCCCCCCCCCCCOP(=O)([O-])OC1CC[N+](C)(C)CC1 [PERIFOSINE]
IC50 [5]: 43.3 µM

CCCCCC(=O)OCC(COC(=O)CCCCC)O[C@@H]1O[C@H](CS(=O)(=O)O)[C@@H](O)[C@H](O)[C@H]1O
inhibition [3]: 13%

CCCCCCCCO[C@@H]1O[C@H](CN)[C@@H](O)[C@H](O)[C@H]1O
inhibition [6]: inactive | inhibition [7]: inactive | growth inhibition (GI) [8]: inactive | inhibition [3]: 6% | growth inhibition (GI) [9]: inactive | growth inhibition (GI) [10]: inactive | growth inhibition (GI) [11]: inactive

O=c1[nH]c2ccccc2n1C1CCN(Cc2ccc(-c3nc4cc5nc[nH]c5cc4nc3-c3ccccc3)cc2)CC1
IC50 [12]: 3 µM | IC50 [13]: 10 µM | IC50 [14]: 0.3 µM | IC50 ([11]; TPC1, 72 h): 11 µM

O=S(=O)(O)C[C@H]1O[C@@H](OC(CO)CO)[C@H](O)[C@@H](O)[C@@H]1O
inhibition [3]: 13%

CCCCCCCCCCCCCCCCCC(=O)OCC(CO)O[C@@H]1O[C@H](CS(=O)(=O)O)[C@@H](O)[C@H](O)[C@H]1O (some centres not stated)
inhibition [6]: 40% | inhibition of growth at 50 µM [15]: 30% | inhibition [16]: Active | inhibition of growth at 50 µM [17]: 30% | inhibition [7]: Active | inhibition [18]: Active | Activity [19]: Active | IC50 [5]: 31.3 µM | inhibition [5]: Dose-dependent effect | inhibition [20]: Active | growth inhibition (GI) [8]: Dose-dependent effect | inhibition [3]: 86% | growth inhibition (GI) [9]: Dose-dependent effect | IC50 [14]: 2 µM | growth inhibition (GI) [11]: Dose-dependent effect

CCCCCCCCCCCC(=O)OCC(CO)O[C@@H]1O[C@H](CS(=O)(=O)O)[C@@H](O)[C@H](O)[C@H]1O (some centres not stated)
inhibition [3]: 31%

CCCCCCCCCCCC(=O)OCC(COC(=O)CCCCCCCCCCC)O[C@@H]1O[C@H](CO)[C@@H](O)[C@H](O)[C@H]1O
inhibition [3]: 7%

CCCCCCCCO[C@@H]1O[C@H](CS(=O)(=O)O)[C@@H](O)[C@H](O)[C@H]1O
inhibition [6]: inactive | inhibition [7]: inactive | growth inhibition (GI) [8]: inactive | inhibition [3]: 14% | growth inhibition (GI) [9]: inactive | growth inhibition (GI) [10]: inactive | growth inhibition (GI) [11]: inactive

CCCCCCCCCCCCOS(=O)(=O)[O-].[Na+]
inhibition [3]: inactive

CN[C@@H]1C[C@H]2O[C@@](C)([C@@H]1OC)n1c3ccccc3c3c4c(c5c6ccccc6n2c5c31)C(=O)NC4
inhibition [21]: Active

CCCCCC(=O)OCC(CO)O[C@@H]1O[C@H](CS(=O)(=O)O)[C@@H](O)[C@H](O)[C@H]1O (some centres not stated)
inhibition [3]: 18%

CCCCCCCCCCCC(=O)OCC(COC(=O)CCCCCCCCCCC)O[C@@H]1O[C@H](CS(=O)(=O)O)[C@@H](O)[C@H](O)[C@H]1O
inhibition [3]: 77%

CO[C@@H]1O[C@H](CS(=O)(=O)O)[C@@H](O)[C@H](O)[C@H]1O
inhibition [3]: 28%
